According to ChEMBL document CHEMBL4513216, “Probing the Open Global Health Chemical Diversity Library for Multistage-Active Starting Points for Next-Generation Antimalarials” (ACS Infect Dis, 2020):

Experiment: Toxicity liver stage against HepG2, at 10uM
Type: cell-based
Set-up: test concentration 10 uM, cell line HepG2-A16-CD81EGFP
Settings: human, HepG2-A16-CD81EGFP cells; read-out: INHIBITION
Procedure, shortened: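 Uninfected HepG2-A16-CD81EGFP cells, 3 × 10^3 per well, 1536-well, plated on prespotted compound at 10 μM final, parasite-free screening media added to match infected plates; puromycin 10 μM positive, DMSO 0.5% negative; run in parallel with 48 h PbLuc assay at 37 °C, 5% CO2; viability by CellTiter-Glo luminescence, normalized to controls.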

Going from `CC(C)N1CCC(CC(=O)NC(C(=O)O)c2cc(F)ccc2F)CC1` (stereo unspecified) to `C/C=C(\C)CN1C[C@@H](NC(=O)c2ccc(F)c(F)c2)C[C@H]1C(=O)NCC`, the cytotoxicity at 10 µM rises from 1.18% to 14%.

Compared with `CC(=O)c1cc(CN2C[C@@H](NS(=O)(=O)N(C)C)[C@H](C(C)C)C2)cs1`, `CC(C)c1nnc2n1CCN(Cc1csc(CC(=O)N(C)C)n1)C2` is lower in cytotoxicity at 10 µM: -7.79% for the first, -15.9% for the second.

First: O=C(NCCO)c1coc(Cn2cnc3ccccc32)n1
Second: CC(C)Cc1noc(CN(C)C(=O)CCNC(=O)c2ccccc2F)n1
The cytotoxicity at 10 µM of the first is higher: -4.48% for the first, -9.22% for the second.

Going from `CCNC(=O)C1CCN(c2cc(CC)nc3ccnn23)C1` (stereo unspecified) to `CCc1cnc(CN(C)C2CCN(CC(=O)Nc3nccs3)C2)o1` (stereo unspecified), the cytotoxicity at 10 µM falls from -8.24% to -18.7%.

Going from `Clc1cc(N2CCC(N3CCCC3)CC2)nc2[nH]ccc12` to `Nc1nc2cn(C3CCCC3)c(=O)c-2c[nH]1`, the cytotoxicity at 10 µM falls from -0.77% to -14.5%.

Going from `COc1ccc(-c2cn(CCn3c(C)cc(C)nc3=O)nn2)cn1` to `Cc1cc(-c2nn(C)c(Cl)c2CN2Cc3ccccc3C(O)C2)no1` (stereo unspecified), the cytotoxicity at 10 µM falls from 6.05% to 4.1%.

Going from `O=C(CCCc1cn[nH]c1)N1C[C@@H](CN2CCCCCC2)[C@@H](CO)C1` to `COc1cc2cc(C)c(SCCN3CCCCC3)nc2cc1OC`, the cytotoxicity at 10 µM falls from 1.52% to -0.883%.

Compared with `CN(Cc1ccccc1)c1ncccc1CNC1CCSCC1`, `CN(C(=O)Cc1ccccc1F)C1CCN(c2ccccn2)CC1` is higher in cytotoxicity at 10 µM: -2.84% for the first, -0.644% for the second.

First: CN(Cc1csc(-c2cccs2)n1)CC(O)CO (stereo unspecified)
Second: CCOc1cc2c(cc1CNC(Cc1cccs1)c1nccs1)OCO2 (stereo unspecified)
The cytotoxicity at 10 µM of the first is lower: -0.712% for the first, 7.15% for the second.

First: COc1cccc(Cl)c1C(C(=O)O)N(C)Cc1nnc(C)o1 (stereo unspecified)
Second: COc1ccc(COCC(O)CNC(=O)c2ccc(C)c(F)c2)cc1 (stereo unspecified)
The cytotoxicity at 10 µM of the first is lower: -23.4% for the first, -0.584% for the second.

Compared with `COc1ccc(-c2ccncc2)cc1CNC1CCCC1`, `CCCOc1ccc(CNC2CCCc3c2cnn3CC)cc1OC` (stereo unspecified) is higher in cytotoxicity at 10 µM: -47.7% for the first, -10.8% for the second.

Going from `OC(CNc1nc(C2CCCC2)nc2c1CCNCC2)C(F)(F)F` (stereo unspecified) to `c1cc(CN2CCCC(c3noc(C4CC4)n3)C2)no1` (stereo unspecified), the cytotoxicity at 10 µM falls from -4.78% to -7.57%.

First: CCC[C@@H]1CN(C(=O)c2cc3ccccc3cc2O)C[C@H]1N(C)C
Second: CN(C)CCN1CC(C(=O)N(C)Cc2cc3cc(F)ccc3[nH]2)CC1=O (stereo unspecified)
The cytotoxicity at 10 µM of the first is lower: -10.2% for the first, -1.03% for the second.

First: CCc1nnc(CNC(=O)CCN2CCN(c3cccc(C)c3)CC2)s1
Second: O=C(Cc1ccccc1F)N1CCN(Cc2noc(C3CC3)n2)CC1
The cytotoxicity at 10 µM of the first is higher: -1.82% for the first, -2.21% for the second.

First: Cc1ccc(NC(=O)CNC(C)Cc2ccsc2)cc1F (stereo unspecified)
Second: Cc1ccc(C(=O)NCCCNc2ccc(C(F)(F)F)cn2)cc1
The cytotoxicity at 10 µM of the first is higher: 9.17% for the first, -2.34% for the second.

Compared with `CN1CCCC1CCn1ccnc1-c1nc(-c2ccccc2)no1` (stereo unspecified), `Cc1nc(C)n(CC2CCCN2CCc2cccs2)n1` (stereo unspecified) is higher in cytotoxicity at 10 µM: -5.35% for the first, -3.51% for the second.

Going from `CCNC(=O)c1ccnc(NCC2COc3cc(OC)ccc3C2)c1` (stereo unspecified) to `Cc1ccc(NC2CCN(C(=O)c3ccc(C)o3)CC2)nn1`, the cytotoxicity at 10 µM falls from 0.145% to -4.69%.

First: CN1CCC(Oc2ccc(NC(=O)c3ccccc3Br)cc2)CC1
Second: CC(C)Oc1ncccc1CNC(=O)N1CCC1c1ccccc1 (stereo unspecified)
The cytotoxicity at 10 µM of the first is lower: -15.6% for the first, -4.92% for the second.

First: CCc1ccc(C2NCCc3cc4c(cc32)OCCO4)cc1 (stereo unspecified)
Second: CC(NC(=O)NCCCO)c1ccc2c(c1)OCCO2 (stereo unspecified)
The cytotoxicity at 10 µM of the first is lower: -6.63% for the first, -2.92% for the second.

Compared with `Cc1cncc(C2CCCN(C(=O)c3scnc3C)C2)n1` (stereo unspecified), `CC(C)CN(C)c1ccc(C(=O)N2CCCC2c2cnn(C)c2)cn1` (stereo unspecified) is lower in cytotoxicity at 10 µM: -2.19% for the first, -6.95% for the second.

Compared with `Cn1cnc2c1CCN(CCS(=O)(=O)c1ccc(Cl)cc1)C2`, `CCC(CC)NC(=O)c1ncn2c1CN(CC)S(=O)(=O)c1ccccc1-2` is lower in cytotoxicity at 10 µM: -6.67% for the first, -85.1% for the second.

First: CC(C)c1cc(NC(=O)CN2CCCC2c2noc(C(C)C)n2)on1 (stereo unspecified)
Second: CC1Cc2cc(-c3cncn3CC(=O)NC(C)(C)C)ccc2N1C (stereo unspecified)
The cytotoxicity at 10 µM of the first is higher: -3.84% for the first, -40.5% for the second.

First: CCCOCC(=O)NS(=O)(=O)c1ccc2c(c1)OCCCO2
Second: CN1CCOC(CNC(=O)CCCOc2ccccc2F)C1 (stereo unspecified)
The cytotoxicity at 10 µM of the first is lower: -5.67% for the first, -3.15% for the second.

First: CN(CCCNC(=O)N1CCCC1c1ccsc1)c1ccccn1 (stereo unspecified)
Second: CN(C(=O)CN1CCOC(Cn2cccn2)C1)c1nccs1 (stereo unspecified)
The cytotoxicity at 10 µM of the first is higher: -4.53% for the first, -14.2% for the second.

First: O=C(N[C@@H]1CN[C@H]2CCCO[C@H]21)c1cnccn1
Second: CCN1C(=O)CCCC12CCCN(C(=O)c1ccncc1F)C2 (stereo unspecified)
The cytotoxicity at 10 µM of the first is higher: 6.38% for the first, -3.27% for the second.

Compared with `CCNC(=O)[C@@H]1CCCN1[C@@H](C(=O)NC)C1CC1`, `Cc1cccc(C(=O)N2CCC[C@]3(C[C@@H](OCC4CC4)CO3)C2)n1` is lower in cytotoxicity at 10 µM: -2.39% for the first, -82.9% for the second.

First: O=C(c1ccco1)N1CC2(CCNCC2)c2cc(Cl)ccc21
Second: COCCN1CCC2(CC1)CN(C(=O)c1ccco1)CCO2
The cytotoxicity at 10 µM of the first is higher: 0.199% for the first, -1.27% for the second.

Compared with `CCOCC1CN(CC2CC2)Cc2nn(C)cc21` (stereo unspecified), `CS(=O)(=O)N[C@@H]1CCN(Cc2cccnc2)[C@H]1Cc1ccccc1` is higher in cytotoxicity at 10 µM: -76% for the first, -74.5% for the second.
